Results: ChEMBL document CHEMBL1127659, “In vitro and in vivo activities of reduced-size antagonists of luteinizing hormone-releasing hormone” (J Med Chem, 1994)

Species on record: Rattus norvegicus
Experiment: In vitro antagonistic potency against release of luteinizing hormone (LH) from cultured rat pituitary cells.
Format: functional
Settings: Pituitary gland cell, read-out: pA2 (converted)
Procedure, shortened: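 Cultured rat pituitary cells, agonist-stimulated LH release. pA2 is the negative log of the antagonist concentration that makes a 2-fold higher agonist concentration necessary to release LH. Compounds tested as TFA salts.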

In the case of `CCNC(=O)[C@@H]1CCCN1C(=O)[C@H](CCCN=C(N)N)NC(=O)[C@H](CC(C)C)NC(=O)[C@@H](Cc1c[nH]c2ccccc12)NC(=O)[C@H](Cc1ccc(O)cc1)NC(=O)[C@H](CO)NC(=O)[C@@H](Cc1ccc(Cl)cc1)NC(=O)CCc1ccc(F)cc1`, the Kb is reported as 17.8 pM.

With `CCNC(=O)[C@@H]1CCCN1C(=O)[C@H](CCCN=C(N)N)NC(=O)[C@H](CC(C)C)NC(=O)[C@@H](Cc1c[nH]c2ccccc12)NC(=O)[C@H](Cc1ccc(O)cc1)NC(=O)[C@H](CO)NC(=O)[C@@H](Cc1c[nH]c2ccccc12)NC(=O)c1cc2cc(F)ccc2[nH]1` the Kb was 41700 pM.

`CCNC(=O)[C@@H]1CCCN1C(=O)[C@H](CCCN=C(N)N)NC(=O)[C@H](CC(C)C)NC(=O)[C@@H](Cc1c[nH]c2ccccc12)NC(=O)[C@H](Cc1ccc(O)cc1)N(C)C(=O)[C@H](CO)NC(=O)[C@@H](Cc1cccc2ccccc12)NC(=O)CCc1ccc(F)cc1` gave a Kb of 5.62 pM.

Molecule `CCNC(=O)[C@@H]1CCCN1C(=O)[C@H](CCCN=C(N)N)NC(=O)[C@H](CC(C)C)NC(=O)[C@@H](Cc1c[nH]c2ccccc12)NC(=O)[C@H](Cc1ccc(O)cc1)NC(=O)[C@H](CO)NC(=O)[C@@H](Cc1c[nH]c2ccccc12)NC(=O)c1cc2ccccc2[nH]1` has a Kb of 851 pM.

In the case of `CCNC(=O)[C@@H]1CCCN1C(=O)[C@H](CCCN=C(N)N)NC(=O)[C@H](CC(C)C)NC(=O)[C@@H](Cc1ccc(O)cc1)NC(=O)[C@H](Cc1ccc(O)cc1)NC(=O)[C@H](CO)NC(=O)[C@H](Cc1c[nH]c2ccccc12)NC(=O)CCc1ccc(F)cc1`, the Kb is reported as 12600 pM.

Work on `CCNC(=O)[C@@H]1CCCN1C(=O)[C@H](CCCN=C(N)N)NC(=O)[C@H](CC(C)C)NC(=O)[C@@H](Cc1ccc(Cl)cc1)NC(=O)[C@H](Cc1ccc(O)cc1)NC(=O)[C@H](CO)NC(=O)[C@H](Cc1c[nH]c2ccccc12)NC(=O)CCc1ccc(F)cc1` yielded a Kb of 8.91 pM.

`CCNC(=O)[C@@H]1CCCN1C(=O)[C@H](CCCN=C(N)N)NC(=O)[C@H](CC(C)C)NC(=O)[C@@H](Cc1c[nH]c2ccccc12)NC(=O)[C@H](Cc1ccc(O)cc1)NC(=O)[C@H](CO)NC(=O)[C@@H](Cc1cccc2ccccc12)NC(=O)CCc1ccc(F)cc1` gave a Kb of 7.08 pM.

In the case of `CCNC(=O)[C@@H]1CCCN1C(=O)[C@H](CCCN=C(N)N)NC(=O)[C@H](CC(C)C)NC(=O)[C@@H](Cc1c[nH]c2ccccc12)NC(=O)[C@H](Cc1ccc(O)cc1)NC(=O)[C@H](CO)NC(=O)[C@H](Cc1c[nH]c2ccccc12)NC(=O)Cc1ccccc1`, the Kb is reported as 5500 pM.

`CCNC(=O)[C@@H]1CCCN1C(=O)[C@H](CCCN=C(N)N)NC(=O)[C@H](CC(C)C)NC(=O)[C@@H](Cc1c[nH]c2ccccc12)NC(=O)[C@H](Cc1ccc(O)cc1)NC(=O)[C@H](CO)NC(=O)[C@H](Cc1c[nH]c2ccccc12)NC(=O)CCc1ccc(C(F)(F)F)cc1` gave a Kb of 955 pM.

In the case of `CCNC(=O)[C@@H]1CCCN1C(=O)[C@H](CCCN=C(N)N)NC(=O)[C@H](CC(C)C)NC(=O)[C@@H](Cc1c[nH]c2ccccc12)NC(=O)[C@H](Cc1ccc(O)cc1)NC(=O)[C@H](CO)NC(=O)[C@H](Cc1c[nH]c2ccccc12)NC(=O)c1cc2ccccc2[nH]1`, the Kb is reported as 17800 pM.

Work on `CCNC(=O)[C@@H]1CCCN1C(=O)[C@H](CCCN=C(N)N)NC(=O)[C@H](CC(C)C)NC(=O)[C@@H](Cc1c[nH]c2ccccc12)NC(=O)[C@H](Cc1ccc(O)cc1)NC(=O)[C@H](CO)NC(=O)[C@H](Cc1c[nH]c2ccccc12)NC(=O)Cc1ccc(Cl)cc1` yielded a Kb of 5500 pM.

`CCNC(=O)[C@@H]1CCCN1C(=O)[C@H](CCCN=C(N)N)NC(=O)[C@H](CC(C)C)NC(=O)[C@@H](Cc1c[nH]c2ccccc12)NC(=O)[C@H](Cc1ccc(O)cc1)NC(=O)[C@H](CO)NC(=O)[C@H]1CCCN1C(=O)CCc1ccc(F)cc1` was tested, and the Kb was 2400 pM.

Work on `CCNC(=O)[C@@H]1CCCN1C(=O)[C@H](CCCN=C(N)N)NC(=O)[C@H](CC(C)C)NC(=O)[C@@H](Cc1c[nH]c2ccccc12)NC(=O)[C@H](Cc1ccc(O)cc1)N(C)C(=O)[C@H](CO)NC(=O)[C@@H](Cc1c[nH]c2ccccc12)NC(=O)CCc1ccc(F)cc1F` yielded a Kb of 10 pM.

With `CCNC(=O)[C@@H]1CCCN1C(=O)[C@H](CCCN=C(N)N)NC(=O)[C@H](CC(C)C)NC(=O)[C@@H](Cc1c[nH]c2ccccc12)NC(=O)[C@H](Cc1ccc(O)cc1)NC(=O)[C@H](CO)NC(=O)[C@H](Cc1c[nH]c2ccccc12)NC(=O)[C@H](Cc1ccccc1)NC(C)=O` the Kb was 9550 pM.

Molecule `CCNC(=O)[C@@H]1CCCN1C(=O)[C@H](CCCN=C(N)N)NC(=O)[C@H](CC(C)C)NC(=O)[C@@H](CCCCNC(=O)c1cccnc1)NC(=O)[C@H](Cc1ccc(O)cc1)N(C)C(=O)[C@H](CO)NC(=O)[C@@H](Cc1c[nH]c2ccccc12)NC(=O)CCc1ccc(F)cc1` has a Kb of 34.7 pM.

`CCNC(=O)[C@@H]1CCCN1C(=O)[C@H](CCCN=C(N)N)NC(=O)[C@H](CC(C)C)NC(=O)[C@@H](CCCCNC(=O)c1cccnc1)NC(=O)[C@H](Cc1ccc(O)cc1)N(C)C(=O)[C@H](CO)NC(=O)[C@@H](Cc1c[nH]c2ccccc12)NC(=O)CCc1ccc(F)cc1F` gave a Kb of 8.91 pM.

Molecule `CCNC(=O)[C@@H]1CCCN1C(=O)[C@H](CCCN=C(N)N)NC(=O)[C@H](CC(C)C)NC(=O)[C@@H](Cc1c[nH]c2ccccc12)NC(=O)[C@H](Cc1ccc(O)cc1)N(C)C(=O)[C@H](CO)NC(=O)[C@@H](Cc1cccc2ccccc12)NC(=O)CCc1ccc(Br)cc1` has a Kb of 6.31 pM.

In the case of `CCNC(=O)[C@@H]1CCCN1C(=O)[C@H](CCCN=C(N)N)NC(=O)[C@H](CC(C)C)NC(=O)[C@@H](Cc1c[nH]c2ccccc12)NC(=O)[C@H](Cc1ccc(O)cc1)NC(=O)[C@H](CO)NC(=O)[C@H](Cc1c[nH]c2ccccc12)NC(=O)CCc1ccc(OC)cc1`, the Kb is reported as 2400 pM.

In the case of `CCNC(=O)[C@@H]1CCCN1C(=O)[C@H](CCCN=C(N)N)NC(=O)[C@H](CC(C)C)NC(=O)[C@@H](Cc1c[nH]c2ccccc12)NC(=O)[C@H](Cc1ccc(O)cc1)N(C)C(=O)[C@H](CO)NC(=O)[C@@H](Cc1c[nH]c2ccccc12)NC(=O)CCc1ccc(Cl)cc1`, the Kb is reported as 3.98 pM.

For `CCNC(=O)[C@@H]1CCCN1C(=O)[C@H](CCCN=C(N)N)NC(=O)[C@H](CC(C)C)NC(=O)[C@@H](Cc1c[nH]c2ccccc12)NC(=O)[C@H](Cc1ccc(O)cc1)NC(=O)[C@H](CO)NC(=O)[C@H](Cc1c[nH]c2ccccc12)NC(=O)CCc1cccc(F)c1`, the Kb was 891 pM.

For `CCNC(=O)[C@@H]1CCCN1C(=O)[C@H](CCCN=C(N)N)NC(=O)[C@H](CC(C)C)NC(=O)[C@@H](CCCCNC(=O)c1cccnc1)NC(=O)[C@H](Cc1ccc(O)cc1)NC(=O)[C@H](CO)NC(=O)[C@@H](Cc1c[nH]c2ccccc12)NC(=O)CCc1ccc(F)cc1`, the Kb was 95.5 pM.

For `CCNC(=O)[C@@H]1CCCN1C(=O)[C@H](CCCN=C(N)N)NC(=O)[C@H](CC(C)C)NC(=O)[C@@H](Cc1c[nH]c2ccccc12)NC(=O)[C@H](Cc1ccc(O)cc1)NC(=O)[C@H](CO)NC(=O)[C@H](Cc1c[nH]c2ccccc12)NC(=O)CCc1ccccc1F`, the Kb was 447 pM.

`CCNC(=O)[C@@H]1CCCN1C(=O)[C@H](CCCN=C(N)N)NC(=O)[C@H](CC(C)C)NC(=O)[C@@H](Cc1c[nH]c2ccccc12)NC(=O)[C@H](Cc1ccc(O)cc1)NC(=O)[C@H](CO)NC(=O)[C@@H](Cc1c[nH]c2ccccc12)NC(=O)Cc1ccc(C(F)(F)F)cc1` gave a Kb of 2630 pM.

`CCNC(=O)[C@@H]1CCCN1C(=O)[C@H](CCCN=C(N)N)NC(=O)[C@H](CC(C)C)NC(=O)[C@@H](CCCCNC(=O)c1cccnc1)NC(=O)[C@H](Cc1ccc(O)cc1)N(C)C(=O)[C@H](CO)NC(=O)[C@@H](Cc1c[nH]c2ccccc12)NC(=O)CCc1cccc(F)c1` gave a Kb of 87.1 pM.

Molecule `CCNC(=O)[C@@H]1CCCN1C(=O)[C@H](CCCN=C(N)N)NC(=O)[C@H](CC(C)C)NC(=O)[C@@H](Cc1c[nH]c2ccccc12)NC(=O)[C@H](Cc1ccc(O)cc1)NC(=O)[C@@H]1CC(O)CN1C(=O)[C@@H](Cc1c[nH]c2ccccc12)NC(=O)CCc1ccc(F)cc1` (some centres undefined) has a Kb of 20900 pM.

`CC(C)C[C@H](NC(=O)[C@@H](CCCCNC(=O)c1cccnc1)NC(=O)[C@H](Cc1ccc(O)cc1)N(C)C(=O)[C@H](CO)NC(=O)[C@@H](Cc1cccc2ccccc12)NC(=O)CCc1ccc(F)cc1)C(=O)N[C@@H](CCCCNC(C)C)C(=O)N1CCC[C@H]1C(=O)O` was tested, and the Kb was 7760 pM.

`CCNC(=O)[C@@H]1CCCN1C(=O)[C@H](CCCN=C(N)N)NC(=O)[C@H](CC(C)C)NC(=O)[C@@H](Cc1c[nH]c2ccccc12)NC(=O)[C@H](Cc1ccc(O)cc1)NC(=O)[C@H](CO)NC(=O)[C@H](Cc1cccc2ccccc12)NC(=O)CCc1ccc(F)cc1` was tested, and the Kb was 5.01 pM.

`CC(C)C[C@H](NC(=O)[C@@H](CCCCNC(=O)c1cccnc1)NC(=O)[C@H](Cc1ccc(O)cc1)N(C)C(=O)[C@H](CO)NC(=O)[C@@H](Cc1cccc2ccccc12)NC(=O)CCc1ccc(F)cc1)C(=O)N[C@@H](CCCCNC(C)C)C(=O)N1CCC[C@H]1C(N)=O` was tested, and the Kb was 6.92 pM.

In the case of `CCNC(=O)[C@@H]1CCCN1C(=O)[C@H](CCCN=C(N)N)NC(=O)[C@H](CC(C)C)NC(=O)[C@@H](Cc1c[nH]c2ccccc12)NC(=O)[C@H](Cc1ccc(O)cc1)NC(=O)[C@H](CO)N(C)C(=O)[C@@H](Cc1c[nH]c2ccccc12)NC(=O)CCc1ccc(F)cc1`, the Kb is reported as 115 pM.

`CCNC(=O)[C@@H]1CCCN1C(=O)[C@H](CCCN=C(N)N)NC(=O)[C@H](CC(C)C)NC(=O)[C@@H](CCCCNC(=O)c1cccnc1)NC(=O)[C@H](Cc1ccc(O)cc1)NC(=O)[C@H](CO)NC(=O)[C@H](Cc1c[nH]c2ccccc12)NC(=O)CCc1ccc(F)cc1` gave a Kb of 20900 pM.

In the case of `CCNC(=O)[C@@H]1CCCN1C(=O)[C@H](CCCN=C(N)N)NC(=O)[C@H](CC(C)C)NC(=O)[C@@H](Cc1c[nH]c2ccccc12)NC(=O)[C@H](Cc1ccc(O)cc1)NC(=O)[C@H](CO)NC(=O)[C@@H](Cc1c[nH]c2ccccc12)NC(=O)CCc1ccc(Cl)cc1`, the Kb is reported as 166 pM.

`CCNC(=O)[C@@H]1CCCN1C(=O)[C@H](CCCN=C(N)N)NC(=O)[C@H](CC(C)C)NC(=O)[C@@H](Cc1c[nH]c2ccccc12)NC(=O)[C@H](Cc1ccc(O)cc1)NC(=O)[C@H](CO)NC(=O)[C@H](Cc1c[nH]c2ccccc12)NC(=O)CCc1ccc(Cl)cc1` showed a Kb of 126 pM.

`CCNC(=O)[C@@H]1CCCN1C(=O)[C@H](CCCN=C(N)N)NC(=O)[C@H](CC(C)C)NC(=O)[C@@H](CCCCNC(=O)c1cccnc1)NC(=O)[C@H](Cc1ccc(O)cc1)N(C)C(=O)[C@H](CO)NC(=O)[C@@H](Cc1c[nH]c2ccccc12)NC(=O)CCc1ccc(Cl)cc1` gave a Kb of 15.8 pM.

Work on `CCNC(=O)[C@@H]1CCCN1C(=O)[C@H](CCCN=C(N)N)NC(=O)[C@H](CC(C)C)NC(=O)[C@@H](Cc1c[nH]c2ccccc12)NC(=O)[C@H](Cc1ccc(O)cc1)NC(=O)[C@H](CO)NC(=O)[C@@H](Cc1c[nH]c2ccccc12)NC(=O)CCc1ccc(F)c(F)c1` yielded a Kb of 35.5 pM.
